Assay: Toxicity liver stage against HepG2, at 10uM
Type: cell-based
Design: test concentration 10 uM, cell line HepG2-A16-CD81EGFP
Conditions: human, HepG2-A16-CD81EGFP cells; read-out: INHIBITION
In short: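 Uninfected HepG2-A16-CD81EGFP cells, 3 × 10^3 per well, 1536-well, plated on prespotted compound at 10 μM final, parasite-free screening media added to match infected plates; puromycin 10 μM positive, DMSO 0.5% negative; run in parallel with 48 h PbLuc assay at 37 °C, 5% CO2; viability by CellTiter-Glo luminescence, normalized to controls.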

Row | SMILES | cytotoxicity at 10 µM [%]
1 | COc1cc2cc(C(=O)O)n(C)c2c(OC)c1OC | 12.8
2 | COc1ccsc1C(=O)NCCN1CCOCC1 | 6.57
3 | CC(=O)N1CCC(N2CC[C@H](c3nc4cc(F)ccc4o3)C2)CC1 | 2.23
4 | CC(C)C[C@@H]1N[C@H](C(=O)NC(C)C)Cc2c[nH]c3cccc1c23 | 7.37
5 | Cc1nc(Oc2ccccc2F)sc1C(=O)O | -11.2
6 | COc1cccc(-c2nc(CC(=O)NC3(C)CCS(=O)(=O)C3)cs2)c1 (stereo not given) | 19
7 | Cn1cc(S(=O)(=O)NCC2CCN(C(=O)c3ccoc3)CC2)cn1 | -3.82
8 | O=C1[C@H]2CN(C(=O)[C@H]3CCCO3)C[C@H]2CN1CC1CC1 | -6.66
9 | Cc1nc(N2CCCC2)nc2c1CN(C(=O)NC(C)C)CC2 | 2.94
10 | COCCNC(=O)[C@H]1CC[C@@H]2[C@@H](CCN2S(C)(=O)=O)O1 | -8.87
11 | CCn1ncc2c1C(COC)CN(S(=O)(=O)C1CC1)C2 (stereo not given) | 11.1
12 | Cc1cnc(N2CCC3(CCCN(c4ncc(F)cn4)C3)C2)nc1 (stereo not given) | -124
13 | Cc1nc(CN2C(=O)COC3(CCN(C(N)=O)CC3)C2C)cs1 (stereo not given) | -130
14 | COCCC(=O)N1CCC2(CCN(Cc3ccc(OC)c(F)c3)C2)C1 (stereo not given) | 9.75
15 | Cc1nc(N2CCCC2)nc2c1CCN(C(=O)CC1CCCC1)CC2 | 0.457
16 | O=C(CCc1nc2cccnc2[nH]1)NCc1ccc2c(c1)OCO2 | 0.356
17 | CCn1c(NCc2cccnc2)nc2c(C)nn(C)c2c1=O | 5.17
18 | CCn1nc(C)c2nc(C(C)C)nc(N3CCN(C)CC3)c21 | -2.45
19 | Cc1ncc2c(n1)CCCC2NC(=O)c1ccc(Cn2cccn2)cc1 (stereo not given) | -7.55
20 | CNc1cccc(C2CCN(C(C)=O)CC2)n1 | 7.49
21 | Cc1ncc(C(=O)N2CCCC2(C)C(=O)N2CCOCC2)c(C)n1 (stereo not given) | -0.681
22 | CC(=O)N1CCOC(c2c(C(=O)O)sc3ccccc23)C1 (stereo not given) | 5.76

Row | SMILES | cytotoxicity at 10 µM [%]
23 | O=C1NCc2ccccc2CC12CCN(Cc1c(F)cccc1Cl)C2 (stereo not given) | 11.2
24 | NC(=O)Nc1cc(F)ccc1SCC(F)F | 0.0687
25 | COc1ccccc1C1(CNc2cn[nH]c(=O)c2Cl)CCOCC1 | 0.152
26 | CN(C)S(=O)(=O)N1CCC(C(O)c2ccc(Cl)cc2)CC1 (stereo not given) | -21.4
27 | NC1(c2nc(-c3ccccc3)cc(=O)[nH]2)CCCCC1 | 7.25
28 | O=C(Nc1cc(C(F)(F)F)c[nH]c1=O)C1CCCO1 (stereo not given) | -0.37
29 | CN1CCC(NC(=O)Nc2cnn(-c3ccccc3Cl)c2)CC1 | -5.5
30 | Cc1cc(C)n(C2CCCN(C(=O)CN(C)C3CC3)C2)n1 (stereo not given) | -1.91
31 | Cc1noc(C)c1NC(=O)N1CCC(NC(=O)OC(C)(C)C)CC1 | 4
32 | CCOc1ccc(Cl)c(C(=O)N2CCCC(c3ccn[nH]3)C2)n1 (stereo not given) | 1.58
33 | CC(C)c1nsc(N2CCOC3(CCCC3)C2)n1 | 0.243
34 | N#CCCNC(=O)CSc1ccc(F)cc1F | 3.94
35 | COc1ccc(OC(F)F)c(NCC(=O)NCC(=O)N2CCCC2)c1 | -0.77
36 | Cc1cccc(C2(CNC(C)c3nnc(C)o3)CCCC2)c1 (stereo not given) | 6.73
37 | CC(C)n1cc(CN2CCCN(C(=O)c3ccoc3)CC2)cn1 | -3.44
38 | Cc1cc(C)c(S(N)(=O)=O)cc1C(=O)NCC1Cc2ccccc2O1 (stereo not given) | -4.53
39 | O=C(CN1CCCC(CO)C1)NCCOc1cccc(Cl)c1 (stereo not given) | -12.2
40 | CCS(=O)(=O)NCCNC(=O)N(Cc1ccc(C)o1)C(C)C | 1.84
41 | CN(C)c1cccc(C(=O)N2CCn3c(nnc3-c3ccccc3)C2)c1 | -0.375
42 | Cc1c(Br)cccc1CNC1(CCO)CCOCC1 | -10.7
43 | O=C(NCCC1CCN(CC(F)(F)F)CC1)C1CCCOC1 (stereo not given) | 1.51
44 | CN1CCC(NC(=O)Nc2ccc(F)c(Br)c2)C1=O (stereo not given) | -137

Row | SMILES | cytotoxicity at 10 µM [%]
45 | COCCN(Cc1ccco1)Cc1nc(-c2ccccc2)no1 | 6.4
46 | CCc1nc(CC(=O)NC(C#N)CC)cs1 (stereo not given) | 10.3
47 | Cn1cc(C(=O)Nc2cccc(CCN3CCCC3)c2)ccc1=O | 7.76
48 | Cc1ccccc1N(CC(=O)NCCc1nnc2n1CCC2)S(C)(=O)=O | -0.69
49 | CC(C)c1nnc(NCCS(C)(=O)=O)s1 | -1
50 | CCc1nnc(Sc2nn3cc(C)nc3s2)n1C | -3.64
51 | C1CN(c2nc(C3CC3)no2)CCN(C2CCOCC2)C1 | 0.442
52 | Cc1nc(CN2CC(CO)Oc3ccccc32)sc1C (stereo not given) | 0.918
53 | CC(=O)N1CCN(C(=O)NCCCN(C(C)C)S(C)(=O)=O)CC1 | -14
54 | COC(=O)CN(Cc1ccccc1C)C(=O)CCNC(=O)C(C)(C)C | 12.9
55 | O=C(NCCCNCC1CNc2ccnn2C1)c1ccccc1 (stereo not given) | -1.48
56 | Cc1cnn(CC2CCCN2CC(=O)N(C)Cc2ccc(C)o2)c1 (stereo not given) | -7.19
57 | COc1ccc(NC(C)C(=O)N2CCN(Cc3ccccc3)CC2)cn1 (stereo not given) | 1.26
58 | O=C(C1CCC1)N1CCC2(CC1)OCCO2 | 4.93
59 | O=C(c1ccnnc1)N1CCN2C[C@H](Oc3cccnc3)C[C@H]2C1 | 1.43
60 | CNC(=O)c1ccnc(CC2COc3c(cccc3OC)C2)c1 (stereo not given) | 3.77
61 | CC(=O)NCCNC(=O)C1(Oc2cccnc2C)CCNCC1 | 3.24
62 | COCC(=O)N1CCCC1c1ccc(C(=O)NCc2ccccc2Cl)s1 (stereo not given) | -0.909
63 | Cc1ccc2nc(C(=O)N3C[C@@H](C(=O)O)[C@H](c4cccnc4)C3)cn2c1 | 2.98
64 | CC(Cc1cnccn1)NC(=O)c1cccc(CC2CCNCC2)c1 (stereo not given) | -9.37
65 | Cc1nc2c(c(N3C[C@@H](C)[C@@](C)(O)C3)n1)CCC2 | 9.74
66 | O=C(CCN1CCCCO1)N1CCC(CO)(Cc2ccccc2)CC1 | 7.26

Row | SMILES | cytotoxicity at 10 µM [%]
67 | CCN1CCN(C(=O)c2[nH]c3ccccc3c2Cl)[C@H]2CS(=O)(=O)C[C@H]21 | -5.41
68 | CN1CCC(N(C)C[C@H]2CC[C@@H](Cc3cccc(CO)c3)O2)CC1 | 0.224
69 | COC(=O)c1ccc(OC)c(OC23CCCN(CC2)C3)c1 (stereo not given) | -13.9
70 | O=C(N[C@@H]1CCNC[C@H]1O)c1ccc(O)c(Cl)c1 | -5.46
71 | CCC(NS(=O)(=O)c1ccc(C(=O)NC2CC2)cc1)c1cnn(C)c1 (stereo not given) | 7.64
72 | COc1ccc(N2CCN(Cc3noc(CC(C)C)n3)C(C)C2=O)cc1 (stereo not given) | 4.11
73 | O=c1[nH]cnc2c1CCN(S(=O)(=O)c1ccc(OC(F)(F)F)cc1)C2 | 1.61
74 | COC(=O)c1cc2c(=O)[nH]c(=O)n(CCc3ccccc3)c2nc1C | -4.74
75 | CCCc1nnc(N2CCC3(CC2)CC(=O)NC(=O)C3)o1 | 3.06
76 | CSCCC1c2nc[nH]c2CCN1Cc1ccnc2ccccc12 (stereo not given) | 13.2
77 | O=C(O)c1c[nH]c2cc(NS(=O)(=O)c3cccc(F)c3F)ccc12 | 5.08
78 | Clc1cc(CN2CCCCC2Cn2cncn2)c2ncccc2c1 (stereo not given) | -12.9
79 | Cn1ncc2c(N3CCCN(C(=O)c4ccsc4)CC3)ncnc21 | -10.6
80 | Cc1nnc(CN(Cc2ccc3c(c2)OCO3)C2CCCCC2)o1 | -6.14
81 | CC(Cc1ccco1)NC(=O)Nc1cccnc1 (stereo not given) | -6.78
82 | CN(C(=O)NCc1ccsc1)C1CCN(c2ccccc2)C1=O (stereo not given) | -5.63
83 | Cc1ccc(CNC(=O)Cn2nc(-c3ccc(F)cc3)oc2=O)cc1F | -5.86
84 | Cc1cc(C)n(CC2CCCN2C(=O)CCNc2ncccn2)n1 (stereo not given) | -2.31
85 | CC(Cn1ccnc1)NC(=O)NCc1ccc2c(c1)OCCO2 (stereo not given) | -18.6
86 | CS(=O)(=O)c1cccc(C(N)c2ccc(F)cc2)c1 (stereo not given) | -19.9
87 | COc1ccnc(N2CCN(C(=O)c3ccc(Cl)o3)CC2)n1 | -19.2
88 | O=C(Cc1cccc2ccccc12)N1CCC(Nc2cccnn2)CC1 | -17.1

Row | SMILES | cytotoxicity at 10 µM [%]
89 | CCOC1CCN(C(=O)NCCc2ccn(-c3ccccc3)n2)CC1 | -0.088
90 | COc1ncccc1CNCc1c(C)nn(C)c1N1CCOCC1 | -11.1
91 | CCc1nnsc1C(=O)N1CCCN(Cc2ccccc2)CC1 | 7.57
92 | N#Cc1ccc(CC(=O)N2CCCC(n3cccn3)C2)cc1 (stereo not given) | -1.95
93 | COc1ccc(C(=O)N(C)Cc2cc(C)on2)c(F)c1 | -5.2
94 | CCn1ccnc1CN1CCN(CC(O)Cn2cccn2)CC1 (stereo not given) | -5.97
95 | Cc1cnn(CC2CCCCN2CCC(=O)Nc2cc(C)on2)c1 (stereo not given) | -0.674
96 | CC(C)N1CCCCC1c1nc(N(C)C)ncc1I (stereo not given) | -3
97 | Cn1ccnc1CN1CCN2C[C@H](Oc3cncnc3)C[C@H]2C1 | 8.71
98 | Cc1cnc(N2CCC3(CCN(CC4CCCC4)C3=O)CC2)nc1 | -6.54
99 | O=C(O)[C@]12CCCN(Cc3ccsc3)C[C@H]1CN(c1ncccn1)C2 | -144
100 | CN(C)CCOCC1CN(C(=O)c2ccsc2)Cc2ccnn2C1 (stereo not given) | -0.0653
101 | CCN1C[C@@H]2CN(Cc3cccs3)C[C@@H]2C1=O | -3.19
102 | Cc1cnc(C(=O)N2CCCn3c(nc(CN(C)C)cc3=O)C2)cn1 | -5.93
103 | Cc1noc(C)c1CN1C[C@H](OCc2ccncc2)[C@H]2OCCC[C@H]21 | 9.98
104 | Cc1ccsc1C(=O)N1CCCn2c(nc(CN(C)C)cc2=O)C1 | -0.385
105 | Cc1cccc(CN2C(=O)CO[C@@H]3CN(CCO)C[C@H]32)c1 | -14.1
106 | O=C([C@@H]1COC[C@H]2CN(C3CCOCC3)C[C@H]21)N1CCCO1 | -3.2
107 | CC(C)C(=O)N1CCN(Cc2cnn(C)c2)CC2(CC(=O)N(C)C2)C1 (stereo not given) | 3.42
108 | c1cnc(N2CCC3(CCN(CC4CCOC4)CC3)C2)nc1 (stereo not given) | -5.56
109 | Cc1nc(CN2C(=O)COC3(CCN(CC4CC4)CC3)C2C)cs1 (stereo not given) | -131
110 | CCC(C)NS(=O)(=O)c1ccc(C=Cc2onc(C)c2NC(C)=O)cc1 (stereo not given) | -10.7

From ChEMBL document CHEMBL4513216, “Probing the Open Global Health Chemical Diversity Library for Multistage-Active Starting Points for Next-Generation Antimalarials” (ACS Infect Dis, 2020)
